Data: ChEMBL document CHEMBL4706580, “4-Amino-1,2,4-triazole-3-thione-derived Schiff bases as metallo-β-lactamase inhibitors” (Eur J Med Chem, 2020)
Calls of active or inactive are those of the source. No cut-off for these calls is given here.

Columns and labels:
[1] = Inhibition of beta-lactamase VIM-2 (unknown origin) expressed in Escherichia coli LZ2310 assessed as potentiation of cefoxitin antibacterial activity by measuring cefoxitin induced diameter of inhibition zone at 320 uM incubated for 18 hrs by disk diffusion method (reference value: 14 mm)
Summary of the method: (§1)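 Efflux-deficient E. coli LZ2310 (NorE, MdfA, AcrA knocked out) carrying pLB-II with the cloned MBL gene. Mueller-Hinton, CLSI disk diffusion; antibiotic disks (30 µg cefoxitin for VIM-2, 10 µg ampicillin for VIM-4, 30 µg ceftazidime for NDM-1/IMP-1) loaded with inhibitor in DMSO (≤15 µL). Zone diameter after 18 h, 35 ± 1 °C; DMSO and 220 µg EDTA controls. Triplicate.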

[2] = Inhibition of beta-lactamase NDM-1 (unknown origin) expressed in Escherichia coli LZ2310 assessed as potentiation of ceftazidime antibacterial activity by measuring ceftazidime induced diameter of inhibition zone at 320 uM incubated for 18 hrs by disk diffusion method (reference value: 15 mm); summary of the method: as §1
[3] = Inhibition of beta-lactamase VIM-2 (unknown origin) expressed in Escherichia coli XL-1 assessed as potentiation of cefoxitin antibacterial activity by measuring cefoxitin induced diameter of inhibition zone at 320 uM incubated for 18 hrs by disk diffusion method (reference value: 8 mm)
Summary of the method: (§2)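 Wild-type efflux E. coli XL-1 Blue transformed with pLB-II-VIM-2. Mueller-Hinton disk diffusion per CLSI, 30 µg cefoxitin disks loaded with inhibitor dissolved in DMSO (≤15 µL). Growth-inhibition zone measured after 18 h at 35 ± 1 °C; DMSO negative and 220 µg EDTA positive controls. Triplicate.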

[4] = Inhibition of beta-lactamase IMP-1 (unknown origin) expressed in Escherichia coli BL21(DE3) using imipenem as substrate by measuring substrate hydrolysis by spectrophotometric analysis
Summary of the method: (§3)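 Purified enzyme (overproduced in E. coli BL21(DE3), pET-9a; ion-exchange and gel filtration), 1-70 nM final. Reporter substrate 150 μM imipenem, read at 300 nm, 30 °C, 50 mM HEPES pH 7.5. Single-point screen at 100 or 200 μM; Ki from v0/vi vs [I] (0.5–1,000 μM final) assuming competitive inhibition, or Dixon plot. Triplicate.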

[5] = Inhibition of beta-lactamase NDM1 (unknown origin) expressed in Escherichia coli BL21(DE3) using cefotaxime/nitrocefin as substrate by measuring substrate hydrolysis by spectrophotometric analysis
Summary of the method: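 His-tagged enzyme from E. coli BL21(DE3) pET-15b, affinity-purified, 1-70 nM final. Reporter substrate 120 μM cefotaxime (260 nm) or 100 μM nitrocefin (482 nm), 30 °C, 50 mM HEPES pH 7.5. Inhibitor 0.5–1,000 μM final; competitive Ki from v0/vi vs [I] slope or Dixon plot. Triplicate.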

[6] = Inhibition of beta-lactamase L1 (unknown origin) expressed in Escherichia coli BL21(DE3) using nitrocefin as substrate by measuring substrate hydrolysis at 100 uM preincubated for 30 mins by spectrophotometric analysis
Summary of the method: (§4)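 Enzyme 0.2–0.8 nM in 25 mM HEPES pH 7.5 with 50 μM ZnCl2 final, pre-incubated 30 min at 21 °C with inhibitor (100 μM screen). Nitrocefin 100 μM final, read at 482 nm, 30 °C. Residual activity vs three uninhibited samples; Ki (1–100 μM inhibitor) from Hanes linearization, competitive model. Triplicate.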

[7] = Inhibition of beta-lactamase VIM2 (unknown origin) expressed in Escherichia coli BL21(DE3) using imipenem as substrate by measuring substrate hydrolysis at 200 uM by spectrophotometric analysis; summary of the method: as §3
[8] = Inhibition of beta-lactamase IMP-1 (unknown origin) expressed in Escherichia coli LZ2310 assessed as potentiation of ceftazidime antibacterial activity by measuring ceftazidime induced diameter of inhibition zone at 320 uM incubated for 18 hrs by disk diffusion method (reference value: 9 mm); summary of the method: as §1
[9] = Inhibition of beta-lactamase VIM4 (unknown origin) expressed in Escherichia coli BL21(DE3) using imipenem as substrate by measuring substrate hydrolysis by spectrophotometric analysis; summary of the method: as §3
[10] = Inhibition of beta-lactamase VIM2 (unknown origin) expressed in Escherichia coli BL21(DE3) using imipenem as substrate by measuring substrate hydrolysis at 100 uM by spectrophotometric analysis; summary of the method: as §3
[11] = Inhibition of beta-lactamase NDM1 (unknown origin) expressed in Escherichia coli BL21(DE3) using cefotaxime/nitrocefin as substrate by measuring substrate hydrolysis at 100 uM by spectrophotometric analysis
[12] = Inhibition of beta-lactamase VIM4 (unknown origin) expressed in Escherichia coli BL21(DE3) using imipenem as substrate by measuring substrate hydrolysis at 100 uM by spectrophotometric analysis; summary of the method: as §3
[13] = Inhibition of beta-lactamase IMP-1 (unknown origin) expressed in Escherichia coli LZ2310 assessed as potentiation of ceftazidime antibacterial activity by measuring ceftazidime induced diameter of inhibition zone at 80 uM incubated for 18 hrs by disk diffusion method (reference value: 9 mm); summary of the method: as §1
[14] = Inhibition of beta-lactamase IMP-1 (unknown origin) expressed in Escherichia coli LZ2310 assessed as potentiation of ceftazidime antibacterial activity by measuring ceftazidime induced diameter of inhibition zone at 40 uM incubated for 18 hrs by disk diffusion method (reference value: 9 mm); summary of the method: as §1
[15] = Inhibition of beta-lactamase NDM1 (unknown origin) expressed in Escherichia coli BL21(DE3) using cefotaxime/nitrocefin as substrate by measuring substrate hydrolysis at 200 uM by spectrophotometric analysis
[16] = Inhibition of beta-lactamase CphA (unknown origin) expressed in Escherichia coli BL21(DE3) using imipenem as substrate by measuring substrate hydrolysis by spectrophotometric analysis
Summary of the method: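 Enzyme 0.2–0.8 nM in 15 mM cacodylate pH 6.5, no added zinc, pre-incubated 30 min at 21 °C with inhibitor (100 μM screen). Imipenem substrate added from 10 mM stock; hydrolysis at 300 nm, 30 °C. Residual activity vs three uninhibited samples; Ki (1–100 μM inhibitor) by Hanes linearization, competitive model. Triplicate.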

[17] = Inhibition of beta-lactamase VIM4 (unknown origin) expressed in Escherichia coli BL21(DE3) using imipenem as substrate by measuring substrate hydrolysis at 200 uM by spectrophotometric analysis; summary of the method: as §3
[18] = Inhibition of beta-lactamase L1 (unknown origin) expressed in Escherichia coli BL21(DE3) using nitrocefin as substrate by measuring substrate hydrolysis at 200 uM preincubated for 30 mins by spectrophotometric analysis
[19] = Inhibition of beta-lactamase IMP-1 (unknown origin) expressed in Escherichia coli BL21(DE3) using imipenem as substrate by measuring substrate hydrolysis at 200 uM by spectrophotometric analysis; summary of the method: as §3
HUVEC = assay: Cytotoxicity in human HUVEC cells assessed as reduction in cell viability upto 100 uM incubated for 72 hrs by MTT assay; format: cell-based
[20] = Inhibition of beta-lactamase VIM-2 (unknown origin) expressed in Escherichia coli LZ2310 assessed as potentiation of cefoxitin antibacterial activity by measuring cefoxitin induced diameter of inhibition zone at 240 uM incubated for 18 hrs by disk diffusion method (reference value: 14 mm); summary of the method: as §1
[21] = target: Hydroxyacylglutathione hydrolase (Homo sapiens); assay: Inhibition of human Glyoxalase II expressed in Escherichia coli BL21 (DE3)
[22] = Inhibition of beta-lactamase VIM-2 (unknown origin) expressed in Escherichia coli XL-1 assessed as potentiation of cefoxitin antibacterial activity by measuring cefoxitin induced diameter of inhibition zone at 240 uM incubated for 18 hrs by disk diffusion method (reference value: 8 mm); summary of the method: as §2
[23] = Inhibition of beta-lactamase L1 (unknown origin) expressed in Escherichia coli BL21(DE3) using nitrocefin as substrate by measuring substrate hydrolysis preincubated for 30 mins by spectrophotometric analysis; summary of the method: as §4
HeLa = assay: Cytotoxicity in human HeLa cells assessed as cell lysis upto 250 uM incubated for 72 hrs by membrane integrity assay; format: cell-based
[24] = Inhibition of beta-lactamase VIM2 (unknown origin) expressed in Escherichia coli BL21(DE3) using imipenem as substrate by measuring substrate hydrolysis by spectrophotometric analysis; summary of the method: as §3

inhibition [6]	inhibition [7]	inhibition [10]	inhibition [11]	inhibition [12]	inhibition zone (IZ) [13] [mm]	inhibition [15]	SMILES	Ki [4] [µM]	Ki [5] [µM]	Ki [9] [µM]	Ki [16] [µM]	also measured
60%	inactive	inactive					O=C(O)c1ccccc1/C=N/n1c(-c2cccc(Cl)c2)n[nH]c1=S	58	7.5	2		inhibition zone (IZ) [1]: 14 mm; inhibition zone (IZ) [2]: 15 mm; inhibition zone (IZ) [3]: 8 mm; inhibition zone (IZ) [8]: 9 mm
61%	inactive	inactive	inactive	44%	13	inactive	Cc1ccccc1-c1n[nH]c(=S)n1/N=C/c1cc([N+](=O)[O-])ccc1O	11			3	inhibition zone (IZ) [14]: 9 mm
inactive	inactive	inactive	inactive	inactive	9	inactive	S=c1[nH]nc(-c2cc3ccccc3[nH]2)n1/N=C/c1ccc(OCc2ccccc2)cc1					inhibition [17]: inactive; inhibition [18]: inactive; inhibition [19]: 60%
							Cc1ccccc1-c1n[nH]c(=S)n1/N=C/c1ccccc1C(=O)O	58	110	1.6	120	Activity (HUVEC): Non-Toxic; inhibition zone (IZ) [20]: 20 mm; IC50 [21]: 25.8 µM; inhibition zone (IZ) [22]: 9 mm; Ki [23]: 40 µM; Activity (HeLa): Non-Toxic; Ki [24]: 3 µM
